Columns and labels:
[1] = biological target: Glutamate NMDA receptor; test: The compound was tested in vitro for the inhibition of N-methyl-D-aspartate glutamate receptor in rat cerebellar granule cells (RCGCs).
Summary of the method: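 Cultured rat cerebellar granule cells; cytosolic calcium rise stimulated by NMDA (50 µM) plus glycine (1 µM). Multiple cumulative concentration–response curves with at least five concentrations per test substance; IC50 by logit analysis.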

[2] = biological target: Glutamate NMDA receptor; test: The compound was tested in vitro for the displacement of the radioligand (+)-[3H]-MK-801 from synaptic plasma membranes from rat cortex against N-methyl-D-aspartate glutamate receptor; format: cell-free
[3] = tested on: Mus musculus; test: Relative anticonvulsant potency in frings mice by intraperitoneal administration expressed as effective dose; format: functional; conditions: ip
Summary of the method: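 Frings audiogenic seizure-susceptible mice of both sexes (18–25 g), in groups of eight, given varying ip doses. At the time of peak effect, each mouse was exposed to a 110 dB (11 kHz) sound for 20 s and observed for 25 s. Absence of hindlimb tonic extension counted as protection. ED50 by probit analysis.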

[4] = tested on: Mus musculus; test: Relative anticonvulsant potency in frings mice by peroral administration expressed as effective dose; format: functional; conditions: po
[5] = tested on: Mus musculus; test: Lethality in mice following 60 mg/kg/day ip dose; 8/8; format: ADME, organism-based; parameters: route intraperitoneal; conditions: in vivo
[6] = tested on: Mus musculus; test: Lethality in mice following 30 mg/kg/day ip dose; 4/7; format: ADME, organism-based; parameters: route intraperitoneal; conditions: in vivo
[7] = Relative anticonvulsant potency in frings mice by peroral administration expressed as toxic dose; format: ADME, organism-based; conditions: mouse, in vivo, po

C[C@@H](N)CC(c1cccc(F)c1)c1cccc(F)c1
IC50 [1]: 1110 nM
IC50 [2]: 4500 nM
ED50 [3]: 9.1 mg/kg

NCCC(c1cccc(F)c1)c1cccc(F)c1
ED50 [3]: 2.1 mg/kg
ED50 [4]: 9.7 mg/kg

CC(N)CC(c1cccc(F)c1)c1cccc(F)c1 (configuration not stated)
Lethality [5]: Lethal
Lethality [6]: Lethal
IC50 [1]: 145 nM
TD50 [7]: 18.3 mg/kg
IC50 [2]: 1040 nM
ED50 [3]: 4.9 mg/kg
ED50 [4]: 5.1 mg/kg

C[C@H](N)CC(c1cccc(F)c1)c1cccc(F)c1
IC50 [1]: 89 nM
TD50 [7]: 18.6 mg/kg
IC50 [2]: 762 nM
ED50 [3]: 2.7 mg/kg
ED50 [4]: 7.3 mg/kg
